ChEMBL document CHEMBL2434958, “Identification of a novel series of orexin receptor antagonists with a distinct effect on sleep architecture for the treatment of insomnia” (J Med Chem, 2013)
Active and inactive are the calls of the source. No cut-off for these calls is given here.

Columns and labels:
[1] = target: T1, Orexin receptor type 2 (Homo sapiens, UniProt O43614); assay: Antagonist activity at human OX2 receptor expressed in HEK cells assessed as inhibition of orexin A-induced Ca2+ accumulation after 1 hr by Fluo-4-AM staining-based FLIPR assay; format: functional, cell-based, HEK293
T1 sequence (O43614 whole entry): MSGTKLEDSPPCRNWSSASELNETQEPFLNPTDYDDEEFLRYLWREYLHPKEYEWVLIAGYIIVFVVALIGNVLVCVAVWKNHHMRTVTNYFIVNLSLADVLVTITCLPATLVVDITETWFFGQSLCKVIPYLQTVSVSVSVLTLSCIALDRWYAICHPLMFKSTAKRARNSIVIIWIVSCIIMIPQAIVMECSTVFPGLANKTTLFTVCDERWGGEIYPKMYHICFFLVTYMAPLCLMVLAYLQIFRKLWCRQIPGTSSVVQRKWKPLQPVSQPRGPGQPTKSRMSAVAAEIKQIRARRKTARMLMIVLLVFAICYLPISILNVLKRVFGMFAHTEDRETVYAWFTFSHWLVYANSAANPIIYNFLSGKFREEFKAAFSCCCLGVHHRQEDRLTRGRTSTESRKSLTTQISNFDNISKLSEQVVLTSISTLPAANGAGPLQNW
Outline: (§1)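 Recombinant CHO or HEK cells expressing human OX1R or OX2R, serum-deprived overnight in HEPES buffer pH 7.4 with 1% BSA. Cells were loaded with 2 μM Fluo4-AM plus 0.1 mM probenecid for 1 h. Compound (up to eight concentrations, usually 10⁻⁹–10⁻⁵ M) was added first, then submaximal orexin A 1 h later. Curves run in triplicate; pKi from IC50 by Cheng–Prusoff.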

[2] = target: T2, Orexin/Hypocretin receptor type 1 (Homo sapiens, UniProt O43613); assay: Antagonist activity at human OX1 receptor expressed in CHO cells assessed as inhibition of orexin A-induced Ca2+ accumulation after 1 hr by Fluo-4-AM staining-based FLIPR assay; format: functional, cell-based; outline: as §1
T2 sequence (O43613 whole entry): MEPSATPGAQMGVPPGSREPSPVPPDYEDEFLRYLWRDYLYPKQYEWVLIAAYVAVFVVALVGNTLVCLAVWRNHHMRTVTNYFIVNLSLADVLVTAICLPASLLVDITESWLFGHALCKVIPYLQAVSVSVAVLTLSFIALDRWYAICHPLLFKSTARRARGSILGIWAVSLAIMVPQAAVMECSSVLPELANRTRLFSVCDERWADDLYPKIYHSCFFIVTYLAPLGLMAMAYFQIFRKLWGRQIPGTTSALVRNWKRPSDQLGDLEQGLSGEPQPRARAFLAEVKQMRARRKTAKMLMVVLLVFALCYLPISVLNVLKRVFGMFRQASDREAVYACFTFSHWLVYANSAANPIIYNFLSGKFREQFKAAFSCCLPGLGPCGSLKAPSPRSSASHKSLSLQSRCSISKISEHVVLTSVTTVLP

[3] = tested on: Brain; assay: Fraction unbound in C57BL/6 mouse brain at 50 mg/kg, po after 1 hr by LC-MS/MS analysis; format: ADME, organism-based; parameters: dose 50 mg/kg, route oral; settings: in vivo
Outline: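 Unbound fraction assessed in mouse brain homogenate by a slightly adapted literature method, measured separately from the dosed animals. Free brain level obtained by multiplying fraction unbound by brain concentration from the 50 mg/kg po satellite group at 60 min. Mean ± SD, n = 3.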

[4] = Volume of distribution at steady state in C57BL/6 mouse at 1 mg/kg, iv; format: ADME, organism-based; parameters: dose 1 mg/kg, route intravenous; settings: in vivo, read-out: Vdss
Outline: (§2)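 Cassette PK in male C57BL/6 mice (20–30 g), up to five test compounds plus one reference. Iv 1 mg/kg in NMP/blank plasma 10/90 v/v, 5 mL/kg, saphenous vein. Oral 3 mg/kg suspended in 0.5% w/v carboxymethylcellulose in water/Tween 80 (99.5/0.5), 10 mL/kg gavage. Blood sampled 5 min (iv) or 15 min (po) to 24 h, n = 3 per time point, measured by LC/MS/MS.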

[5] = Total blood clearance in C57BL/6 mouse at 1 mg/kg, iv; format: ADME, organism-based; parameters: dose 1 mg/kg, route intravenous; outline: as §2
[6] = tested on: Mus musculus; assay: Induction of sleep in C57BL/6 mouse assessed as increased rapid eye movement sleep proportion at 50 mg/kg, po measured during 1 hr by EEG/EMG analysis relative to vehicle-treated control; format: functional, organism-based; parameters: dose 50 mg/kg
Outline: (§3)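 Male C57Bl/6 mice with implanted cortical EEG screw electrodes and EMG, recovered 2 weeks, 12 h/12 h light/dark cycle. Crossover: vehicle (0.5% methylcellulose, 10 mL/kg po) on day 2, compound po on day 3, each given 5–15 min before lights-off. 23 h recordings; EEG filtered 0.3–30 Hz, EMG 5–30 Hz; 10 s epochs scored as wake, NREM or REM from EEG/EMG and infrared motility.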

[7] = AUC (infinity) in C57BL/6 mouse blood at 3 mg/kg, po; format: ADME, organism-based; parameters: time infinity, dose 3 mg/kg, route oral; outline: as §2
[8] = Drug uptake in C57BL/6 mouse blood at 50 mg/kg after 1 hr by LC-MS/MS analysis; format: ADME, organism-based; parameters: dose 50 mg/kg; settings: read-out: Drug uptake
Outline: (§4)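 Satellite PK group: oral gavage of 50 mg/kg suspended in 0.5% w/v methylcellulose in water, 10 mL/kg. Blood and brain taken after decapitation at 15 and 60 min post-dose, n = 3 mice per time point, stored at −20 °C. Brain homogenised in 2 mM KH₂PO₄; acetonitrile quench with internal standard; LC/MS/MS against six-level calibration curve. Mean ± SD reported.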

[9] = tested on: Brain; assay: Drug uptake in C57BL/6 mouse brain at 50 mg/kg after 1 hr by LC-MS/MS analysis; format: ADME, organism-based; parameters: dose 50 mg/kg; settings: in vivo; outline: as §4
[10] = Oral bioavailability in C57BL/6 mouse blood at 3 mg/kg; format: ADME, organism-based; outline: as §2
[11] = tested on: Mus musculus; assay: Effect on locomotion in C57BL/6 mouse assessed as reduction of motility at 50 mg/kg, po measured up to 4 hrs; format: functional, organism-based; parameters: dose 50 mg/kg
Outline: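 Mice habituated, then dosed orally immediately before lights-off (15:00, start of active phase); vehicle 0.5% methylcellulose in water. Inactivity = any minute with no infrared beam breaks. Per-animal difference between inactivity 15:00–19:00 post-dose and the same 4 h during habituation 24 h earlier. n = 6; one-way ANOVA with Dunnett's test versus vehicle.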

[12] = tested on: Mus musculus; assay: Induction of sleep in C57BL/6 mouse assessed as increase in rapid eye movement at 50 mg/kg, po measured during 1 hr by EEG/EMG analysis relative to vehicle-treated control; format: functional, organism-based; parameters: dose 50 mg/kg
Outline: (§5)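 Male C57Bl/6 mice with implanted cortical EEG and EMG electrodes, 2-week recovery, 12/12 h light cycle. Vehicle (0.5% methylcellulose, 10 mL/kg po) given on day 2 and compound po on day 3, just before lights off. Recording ran 23 h. 10 s epochs scored as wake, NREM or REM from EEG/EMG plus infrared motility. Each animal served as its own vehicle control.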

[13] = target: T3, Orexin receptor type 2 (Mus musculus, UniProt P58308); assay: Antagonist activity at mouse OX2 receptor expressed in HEK cells assessed as inhibition of orexin A-induced Ca2+ accumulation after 1 hr by Fluo-4-AM staining-based FLIPR assay; format: functional, cell-based, HEK293
T3 sequence (P58308 whole entry): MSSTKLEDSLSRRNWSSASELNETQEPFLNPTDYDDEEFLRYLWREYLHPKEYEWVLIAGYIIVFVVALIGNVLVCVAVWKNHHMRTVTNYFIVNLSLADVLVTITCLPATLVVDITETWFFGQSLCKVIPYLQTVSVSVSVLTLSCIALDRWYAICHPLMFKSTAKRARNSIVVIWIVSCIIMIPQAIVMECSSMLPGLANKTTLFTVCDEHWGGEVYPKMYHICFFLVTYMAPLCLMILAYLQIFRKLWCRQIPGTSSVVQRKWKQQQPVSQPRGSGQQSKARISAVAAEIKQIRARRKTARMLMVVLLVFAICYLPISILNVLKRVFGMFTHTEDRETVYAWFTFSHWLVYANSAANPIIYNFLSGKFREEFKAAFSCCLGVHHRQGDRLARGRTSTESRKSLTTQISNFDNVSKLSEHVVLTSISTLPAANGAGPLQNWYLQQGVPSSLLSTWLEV

[14] = target: T4, Orexin/Hypocretin receptor type 1 (Mus musculus, UniProt P58307); assay: Antagonist activity at mouse OX1 receptor expressed in CHO cells assessed as inhibition of orexin A-induced Ca2+ accumulation after 1 hr by Fluo-4-AM staining-based FLIPR assay; format: functional, cell-based
T4 sequence (P58307 whole entry): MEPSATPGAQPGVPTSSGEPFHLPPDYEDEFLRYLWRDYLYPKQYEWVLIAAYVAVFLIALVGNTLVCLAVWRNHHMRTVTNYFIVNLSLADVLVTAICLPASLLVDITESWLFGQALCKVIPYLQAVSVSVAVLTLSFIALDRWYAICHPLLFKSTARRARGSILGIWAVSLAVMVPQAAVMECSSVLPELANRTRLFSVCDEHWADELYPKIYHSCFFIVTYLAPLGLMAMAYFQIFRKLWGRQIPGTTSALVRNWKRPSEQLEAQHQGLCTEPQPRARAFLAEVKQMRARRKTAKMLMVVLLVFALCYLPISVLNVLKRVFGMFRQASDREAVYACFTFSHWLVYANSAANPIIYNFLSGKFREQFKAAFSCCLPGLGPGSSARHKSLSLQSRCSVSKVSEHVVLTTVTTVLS

[15] = tested on: Mus musculus; assay: Induction of sleep in C57BL/6 mouse assessed as increase in non-rapid eye movement at 50 mg/kg, po measured during 4 hrs by EEG/EMG analysis relative to vehicle-treated control; format: functional, organism-based; parameters: dose 50 mg/kg; outline: as §3
[16] = tested on: Mus musculus; assay: Induction of sleep in C57BL/6 mouse assessed as rapid eye movement and non-rapid eye movement sleep balance at 50 mg/kg, po measured during 1 hr by EEG/EMG analysis relative to vehicle-treated control; format: functional, organism-based; parameters: dose 50 mg/kg; outline: as §5
[17] = tested on: Mus musculus; assay: Induction of sleep in C57BL/6 mouse assessed as increase in total sleep time at 50 mg/kg, po measured during first 4 hrs by EEG/EMG analysis relative to vehicle-treated control
[18] = Cmax in C57BL/6 mouse blood at 3 mg/kg, po; format: ADME, organism-based; parameters: dose 3 mg/kg, route oral; outline: as §2
[19] = Ratio of drug level in brain to blood in C57BL/6 mouse at 3 mg/kg, po after 15 mins; format: ADME, organism-based; parameters: dose 3 mg/kg, route oral
Outline: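 Male C57BL/6 mice (20–30 g), cassette dosing of up to five compounds plus a reference. Blood and brain collected 15 min post-dose, n = 3. Brain homogenised in 2 mM KH2PO4 and extracted with acetonitrile. LC/MS/MS quantitation; mean brain/blood ratio.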

SMILES	Ki [1]	Ki [2]	further results
O=C1N(Cc2ccccc2)CCCC12CCN(c1cnc3ccccc3n1)CC2	182 nM	1550 nM	–
O=C1CCCC2(CCN(c3cnc4ccccc4n3)CC2)N1Cc1c[nH]c2ccccc12	69.2 nM	275 nM	–
O=C1N(Cc2cccc3[nH]ccc23)CCCC12CCN(c1cnc3ccccc3n1)CC2	77.6 nM	550 nM	–
COc1ccnc(N2CCC3(CCCN(Cc4c[nH]c5ccccc45)C3=O)CC2)n1	–	–	Fu [3]: 0.61%; Vd [4]: 1.6 L/kg; clearance [5]: 28 mL/min/kg; Activity [6]: Active; AUC(0-inf) [7]: 2.09 µM·h; concentration at 1 h [8]: 6.91 µM; Drug uptake [9]: 8778 pmol/g; bioavailability [10]: 47%; Activity [11]: Active; Activity [12]: inactive; Ki [13]: 58.9 nM; Ki [14]: 457 nM; Activity [15]: Active; Activity [16]: inactive; Activity [17]: Active; Cmax [18]: 0.864 µM; Kp at 0.25 h [19]: 1.1
O=C1N(Cc2c[nH]c3ccccc23)CCCC12CCN(c1cnc3ccccc3n1)CC2	61.7 nM	288 nM	–
O=C(Cc1ccccc1)N1CCCC12CCN(c1cnc3ccccc3n1)CC2	186 nM	955 nM	–

More lines, main results first:

Ki [1]	Ki [2]	SMILES	further results
3.89 nM	776 nM	Cc1cc(C)nc(N2CCC3(CCCN(Cc4n[nH]cc4-c4ccccc4)C3=O)CC2)n1	–
0.851 nM	372 nM	Cc1cc(C)nc(N2CCC3(CCCC(=O)N3Cc3cccc4[nH]ccc34)CC2)n1	–
26.9 nM	1410 nM	Cc1ccnc(N2CCC3(CCCN(Cc4c[nH]c5ccccc45)C3=O)CC2)n1	–
4.57 nM	759 nM	Cc1cc(C)nc(N2CCC3(CCCN(Cc4nn(C)nc4-c4ccccc4)C3=O)CC2)n1	–
6.92 nM	661 nM	Cc1cc(C)nc(N2CCC3(CCCN(Cc4c[nH]c5ccccc45)C3=O)CC2)n1	–
16.2 nM	1320 nM	Cc1cc(C)nc(N2CCC3(CCCN(Cc4c[nH]c5ncccc45)C3=O)CC2)n1	–
